Measured values pooled from the literature.
Target: Microtubule-associated serine/threonine-protein kinase 1 (MAST1, Homo sapiens, UniProt Q9Y2H9)

SMILES | observed | method | concentration | remaining binding
CNC(=O)[C@@H]1CC[C@@H](n2c(-c3ccc4cnccc4c3)nc3ccc(C(=O)NCc4cccc(C(N)=O)c4)cc32)C1 | binding | competition with immobilised ligand | 1 µM | 100%
C[C@@H]1CCN(c2nccc(-c3cnn4ncccc34)n2)C1 | binding |  | 1 µM | 100%
FC(F)(F)Oc1cccc(-c2cnc3ccc(-c4ccncc4)nn23)c1 | cell-free assay | competition with immobilised ligand | 5 µM | 51%
Cc1cc(-n2nc(Cc3cc(F)cc(C(F)(F)F)c3)nc2C)ccc1C(N)=O | cell-free assay | competition with immobilised ligand | 1 µM | 100%
Cc1cnn2ncc(-c3ccnc(N(C)C)n3)c2c1 | binding |  | 1 µM | 100%
Cc1cnc(Nc2ccc(C(=O)N3CCC(N4CCCC4)CC3)cc2)nc1-c1cc2ccccc2s1 | binding | competition with immobilised ligand | 1 µM | 55%
c1cnn2ncc(-c3ccnc(N4CCC45COC5)n3)c2c1 | binding |  | 1 µM | 55%
Cc1c(NC(=O)c2cc(C(N)=O)nc3cc(F)ccc23)c(C(F)(F)F)nn1Cc1ccc(C#N)cc1 | cell-free assay | competition with immobilised ligand | 1 µM | 77%
CN(C)c1nccc(-c2cnn3ncccc23)n1 | binding |  | 1 µM | 76%
COc1cnc(Nc2cccc(S(N)(=O)=O)c2)nc1N1CCN(c2ccccc2)CC1 | binding | competition with immobilised ligand | 1 µM | 69%
Nc1ncc2c(n1)-c1c([nH]c3ccc(C#CC4CC4)cc13)CCCC2 | binding | competition with immobilised ligand | 1 µM | 62%
CN(CCCC(F)(F)F)c1nccc(-c2cnn3ncccc23)n1 | binding |  | 1 µM | 100%
CCN1CCN(Cc2ccc(C(=O)Nc3ccc(C)c(Oc4ccc5c(c4)CC(=O)N5)c3)cc2C(F)(F)F)CC1 | binding | competition with immobilised ligand | 1 µM | 100%
COc1ccc2cc(OCC3(C(=O)O)CN(C(=O)c4ccc(F)cc4)C3)ccc2c1 | cell-free assay | competition with immobilised ligand | 1 µM | 100%
O=C(NCCCN1CCOCC1)c1ccc(Nc2ncc(Cl)c(-c3ccc(Cl)s3)n2)cc1 | binding | competition with immobilised ligand | 1 µM | 63%
O=C(Nc1cccnn1)N1CC(C/C=C/c2cncc(Oc3ccc(C(F)(F)F)cn3)n2)C1 | cell-free assay | competition with immobilised ligand | 1 µM | 58%
O=C(c1ccc(Nc2ncc(Cl)c(-c3cc4ccccc4s3)n2)cc1)N1CCC(N2CCCC2)CC1 | binding | competition with immobilised ligand | 1 µM | 52%
CS(=O)(=O)N1CCCC(NC(=O)[C@H](CCC2CCCCC2)NC(=O)c2ccc(CNc3ncnc4c3nnn4-c3ccccc3)cc2)C1 (stereo partly drawn) | cell-free assay | competition with immobilised ligand | 0.1 µM | 100%
N[C@@H]1CCN(c2nccc(-c3cnn4ncccc34)n2)C1 | binding |  | 1 µM | 100%
O=C(NCC1CCOCC1)c1n[nH]cc1NC(=O)c1c(F)cccc1F | binding | competition with immobilised ligand | 1 µM | 51%
CCCOc1ccc([C@@H]2[C@@H](C(=O)O)[C@H](c3ccc4c(c3)OCO4)CN2CC(=O)Nc2c(CC)cccc2CC)cc1 | cell-free assay | competition with immobilised ligand | 1 µM | 100%
